We go through 16 molecules from PubChem BioAssay.

Structures are written as SMILES. The source made the active and inactive calls.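 The calls were made as follows, unless noted: active = viability at or below 10% of carrier control in both of two separate runs; inconclusive = viability at or below 10% in only one of the two runs; inactive = the rest.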

The nature of assay [1]: reducers of endogenous Her2 protein level, primary screen, SKBR3 breast tumor cells, AlphaScreen, ATP viability (AID 461;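 active = Her2 level under about 52% in both replicate screens, with viability over 70% of control, limit read from the data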;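 as to Her2 level: lower value means less Her2 protein in the cells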;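 as to viability: percent of carrier control wells set as 100% viability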). Conditions: 18-24 h, measured here: SKBR3 viability, ATP luminescence, at 10 µM.
The target in assay [2] is Receptor tyrosine-protein kinase erbB-2 (Homo sapiens) (UniProt P04626). The description is as above. Conditions: 18-24 h, at 10 µM, stronger effect = lower value.
The nature of assay [3]: SK-BR-3 cell growth inhibitors, pilot screen, 24 h, human (AID 572).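 Also: compound exposure lasted between 18 and 24 h rather than exactly 24 h; 100% = carrier-treated control wells.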 Conditions: SK-BR-3 viability, CellTiter-Glo luminescence, at 10 µM, stronger effect = lower value. (In ATP-based viability assays light output follows the ATP content of the culture.)
A short description of assay [4]: HUVEC growth inhibition – cell-based, human, primary screen (AID 575;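 active = viability at or below 30% in both replicate assays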;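 also: 100% = median of untreated cell wells with 0.1% DMSO on each plate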). The following applies: HUVEC proliferation, CellTiter-Glo luminescence, 72 h; at 10 µM; stronger effect = lower value. An outline of the steps:
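System – primary HUVEC, no more than 12 passages · Medium – Low-serum (2% FBS) EBM, supplemented · Times – 72 h exposure, 37 °C, 5% CO2, 30 min RT equilibration · Measured by – luminescent ATP assay · Read-out – % viability relative to median vehicle-well signal on each plate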

The nature of assay [5]: growth inhibitors of H69AR lung tumor, primary screen, human, duplicate replicates (AID 580;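 active = viability at or under a set limit in both replicates, limit being median viability minus 3 SD, cut at about 48% in these data, passing the limit was not always enough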;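 also: 100% = mean luminescence of untreated wells and 0% = no signal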). The following applies: H69AR lung tumor cells viability, ATP luminescence, 72 h; at 10 µM; stronger effect = lower value.
Assay [6] can be described thus: reversal of MRP1-mediated doxorubicin resistance, pilot screen, H69AR cells, doxorubicin co-treatment (AID 601;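 active = viability loss from added drug above about 55%, and viability with drug at most 40%, in both replicates, limit read from the data, passing the limit was not always enough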). The following applies: CellTiter-Glo, 72 h, at 10 µM; for differential viability (reversal): stronger effect = higher value.
Assay [7] in a line: 384-well plate pilot, post-Golgi transport modulator project, inhibition of yeast transport mutant growth (AID 636; in the data active = inhibition above about 31%). Conditions: absorbance 615 nm, about 18 h, stronger effect = higher value.
Assay [8] is described as follows: growth suppression of yeast trafficking mutant, preliminary HTS, modulators of trafficking downstream of Golgi apparatus project, 1536-format plate, OD 615 nm (AID 637; in the data active = inhibition above about 30%). The following applies: yeast transport mutant growth, absorbance 615 nm, 18 h; stronger effect = higher value.
Setting [9] is: H69AR cells + 2 uM doxorubicin, measured here: viability with 2 uM doxorubicin, stronger effect = lower value.
[10] abbreviates: H69AR cells, compound alone cytotoxicity.

Receptor tyrosine-protein kinase erbB-2 (Homo sapiens), sequence (P04626 whole entry, looked up): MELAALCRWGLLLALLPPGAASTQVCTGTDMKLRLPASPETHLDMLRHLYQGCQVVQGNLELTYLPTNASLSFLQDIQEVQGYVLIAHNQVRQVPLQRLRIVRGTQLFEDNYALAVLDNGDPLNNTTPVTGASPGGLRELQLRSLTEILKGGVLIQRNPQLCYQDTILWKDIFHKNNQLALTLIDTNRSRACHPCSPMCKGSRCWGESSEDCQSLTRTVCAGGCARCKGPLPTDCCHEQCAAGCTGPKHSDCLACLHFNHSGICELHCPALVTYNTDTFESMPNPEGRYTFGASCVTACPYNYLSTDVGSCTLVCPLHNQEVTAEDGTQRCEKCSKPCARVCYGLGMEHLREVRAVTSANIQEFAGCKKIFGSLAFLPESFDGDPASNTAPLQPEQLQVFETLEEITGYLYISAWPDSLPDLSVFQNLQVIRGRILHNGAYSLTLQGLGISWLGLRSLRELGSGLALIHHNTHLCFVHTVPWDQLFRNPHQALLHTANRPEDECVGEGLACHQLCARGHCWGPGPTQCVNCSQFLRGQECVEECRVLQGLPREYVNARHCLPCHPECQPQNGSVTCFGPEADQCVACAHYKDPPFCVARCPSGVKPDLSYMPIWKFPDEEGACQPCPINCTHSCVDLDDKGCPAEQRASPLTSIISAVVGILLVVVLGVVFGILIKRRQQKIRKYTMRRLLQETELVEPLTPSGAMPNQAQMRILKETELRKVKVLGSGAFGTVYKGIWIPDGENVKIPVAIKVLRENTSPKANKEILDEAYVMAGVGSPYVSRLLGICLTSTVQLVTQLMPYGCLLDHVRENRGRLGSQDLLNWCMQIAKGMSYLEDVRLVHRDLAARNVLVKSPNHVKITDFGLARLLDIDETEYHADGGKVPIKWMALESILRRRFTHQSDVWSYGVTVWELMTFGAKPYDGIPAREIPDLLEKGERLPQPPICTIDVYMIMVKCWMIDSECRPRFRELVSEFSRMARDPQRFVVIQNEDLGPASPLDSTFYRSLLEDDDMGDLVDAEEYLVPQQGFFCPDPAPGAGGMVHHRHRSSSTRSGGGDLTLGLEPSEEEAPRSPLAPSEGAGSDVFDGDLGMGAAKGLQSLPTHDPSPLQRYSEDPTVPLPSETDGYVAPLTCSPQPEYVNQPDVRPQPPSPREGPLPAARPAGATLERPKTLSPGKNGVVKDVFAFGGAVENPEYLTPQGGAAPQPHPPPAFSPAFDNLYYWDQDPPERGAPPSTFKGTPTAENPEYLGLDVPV

For orientation: viability means a read-out of living cells in per cent, often relative to untreated cells. Usually inhibition stands for the drop in the measured response relative to a control, in per cent. Consider `CC(C)CC(c1nnnn1C1CCCC1)N1CCN(c2ccccc2F)CC1` (stereo not given), for which the viability was 92.5% in assay [1]; 92.5% (inactive) in assay [3]; 103% (inactive) in assay [4]; 84.2% (inactive) in assay [5]; 91.9% in assay [6] (setting [9]); 84.2% in assay [6] (setting [10]). The Her2 level in assay [2] was 94% (inactive). Further, the differential viability (reversal) in assay [6] (H69AR cells + 2 uM doxorubicin) was -7.72% (inactive). The inhibition was -6.32% (inactive) in assay [7] and 10.7% (inactive) in assay [8].

Regarding `O=C(C1CC1)N1CCC(c2nc(-c3ccc(S(=O)(=O)NCC4CCCO4)cc3)no2)CC1` (stereo not given), the viability is 74.5% in assay [1]; 74.5% (inactive) in assay [3]; 54.7% (inactive) in assay [4]; 90.6% (inactive) in assay [5]; 99.9% in assay [6] (setting [9]); 90.6% in assay [6] (setting [10]). Moreover, the Her2 level in assay [2] is 114% (inactive). Besides, the differential viability (reversal) in assay [6] (H69AR cells + 2 uM doxorubicin) is -9.35% (inactive). Besides, the inhibition in assay [7] is 0.41% (inactive); in assay [8], -0.82% (inactive).

For `CC1=CC=CC2=NC(=O)CC(C)(C(=O)N(CC(=O)NC(C)C)C3CCCC3)N12` (stereo not given), the viability is 101% in assay [1]; 101% (inactive) in assay [3]; 96.5% (inactive) in assay [4]; 94% (inactive) in assay [5]; 100% in assay [6] (setting [9]); 94% in assay [6] (setting [10]). The Her2 level in assay [2] was 100% (inactive). The differential viability (reversal) in assay [6] (H69AR cells + 2 uM doxorubicin) is -6.48% (inactive). For the same molecule, the inhibition in assay [7] was -4% (inactive); in assay [8] it was 0.16% (inactive).

As for `Cc1cc(-c2ccccc2)c2nncn2n1`, the viability was 106% in assay [1]; 106% (inactive) in assay [3]; 116% (inactive) in assay [4]; 89.9% (inactive) in assay [5]; 84.1% in assay [6] (setting [9]); 89.9% in assay [6] (setting [10]). Also, in assay [2], the Her2 level is 96% (inactive). Besides, in assay [6] (H69AR cells + 2 uM doxorubicin), the differential viability (reversal) was 5.82% (inactive). Also, the values for the inhibition in assay [7] and in assay [8] were -8.27% (inactive) and 2.42% (inactive), respectively.

Consider `CC(=O)N(CCN(C(C)=O)c1ccccc1)c1ccccc1`, for which the viability in assay [1] was 105%; in assay [3] it was 105% (inactive); in assay [4], 88.8% (inactive); in assay [5], 91.7% (inactive); in assay [6] (setting [9]) it was 80%; in assay [6] (setting [10]), 91.7%. In addition, in assay [2], the Her2 level is 93% (inactive). In addition, in assay [6] (H69AR cells + 2 uM doxorubicin), the differential viability (reversal) was 11.7% (inactive). Moreover, the inhibition in assay [7] is -1.95% (inactive); in assay [8] it was -1.64% (inactive).

As to `O=C(CSc1nnc(-c2ccco2)c(-c2ccco2)n1)Nc1ccccc1`, the viability in assay [1] is 102%; in assay [3], 102% (inactive); in assay [4], 89.2% (inactive); in assay [5] it was 77.6% (inactive); in assay [6] (setting [9]), 89.8%; in assay [6] (setting [10]) it was 77.6%. The Her2 level in assay [2] was 64% (inactive). The differential viability (reversal) in assay [6] (H69AR cells + 2 uM doxorubicin) is -12.2% (inactive). Moreover, the inhibition was 2.63% (inactive) in assay [7] and 9.03% (inactive) in assay [8].

Take `CCOC(=O)C1=C(c2ccccc2)Nc2nc(C)nn2C1c1cccc(OC)c1OC` (stereo not given): the viability was 111% in assay [1]; 111% (inactive) in assay [3]; 90.6% (inactive) in assay [4]; 90.2% (inactive) in assay [5]; 53.4% in assay [6] (setting [9]); 90.2% in assay [6] (setting [10]). The Her2 level in assay [2] is 130% (inactive). Further, the differential viability (reversal) in assay [6] (H69AR cells + 2 uM doxorubicin) is 36.8% (inactive). In addition, the inhibition in assay [7] is -2.24% (inactive); in assay [8], -0.66% (inactive).

As for `CCNC(=O)COc1ccc(Br)cc1Cl`, the viability in assay [1] is 96%; in assay [3], 96% (inactive); in assay [4], 92.1% (inactive); in assay [5] it was 93.2% (inactive); in assay [6] (setting [9]) it was 97.6%; in assay [6] (setting [10]) it was 93.2%. For the same molecule, the Her2 level in assay [2] is 91% (inactive). Moreover, the differential viability (reversal) in assay [6] (H69AR cells + 2 uM doxorubicin) is -4.36% (inactive). Besides, the inhibition was -5% (inactive) in assay [7] and -1.9% (inactive) in assay [8].

For the molecule `N[C@@H](Cc1ccccc1)c1nnc2sc(SCc3ccccc3)nn12`, the viability is 90% in assay [1]; 90% (inactive) in assay [3]; 85.2% (inactive) in assay [4]; 87.9% (inactive) in assay [5]; 76.4% in assay [6] (setting [9]); 87.9% in assay [6] (setting [10]). For the same molecule, the Her2 level in assay [2] was 84.5% (inactive). The differential viability (reversal) in assay [6] (H69AR cells + 2 uM doxorubicin) is 11.5% (inactive). Moreover, the inhibition in assay [7] was -3.07% (inactive); in assay [8], 0.48% (inactive).

On to `CCOC(=O)N1CCN(C(=O)CSc2nnc(Cc3ccccc3)o2)CC1`, for which the viability was 92.5% in assay [1]; 92.5% (inactive) in assay [3]; 76% (inactive) in assay [4]; 103% (inactive) in assay [5]; 77.2% in assay [6] (setting [9]); 103% in assay [6] (setting [10]). In addition, in assay [2], the Her2 level is 102% (inactive). Besides, in assay [6] (H69AR cells + 2 uM doxorubicin), the differential viability (reversal) was 25.7% (inactive). Besides, the inhibition was 0.27% (inactive) in assay [7] and 1.97% (inactive) in assay [8].

With `CCc1nnc(NC(=O)c2ccc(S(=O)(=O)NCC(C)C)cc2)s1`, the viability in assay [1] was 92.5%; in assay [3] it was 92.5% (inactive); in assay [4], 100% (inactive); in assay [5], 98.3% (inactive); in assay [6] (setting [9]), 97.2%; in assay [6] (setting [10]), 98.3%. In addition, the Her2 level in assay [2] is 89% (inactive). The differential viability (reversal) in assay [6] (H69AR cells + 2 uM doxorubicin) is 1.11% (inactive). Further, the figures for the inhibition in assay [7] and in assay [8] were -5.95% (inactive) and 0.16% (inactive), respectively.

For the molecule `CC1(C)CC(=O)C(C=NCCc2ccc(S(N)(=O)=O)cc2)=C(O)C1`, the viability in assay [1] is 116%; in assay [3] it was 116% (inactive); in assay [4], 98.7% (inactive); in assay [5], 88% (inactive); in assay [6] (setting [9]) it was 90%; in assay [6] (setting [10]), 88%. In addition, the Her2 level in assay [2] was 95% (inactive). In addition, the differential viability (reversal) in assay [6] (H69AR cells + 2 uM doxorubicin) was -2.06% (inactive). Further, the values for the inhibition in assay [7] and in assay [8] were -6.13% (inactive) and -2.3% (inactive), respectively.

For `Cc1csc(SCC(=O)NC(=O)NCc2ccccc2)n1`, the viability in assay [1] is 108%; in assay [3] it was 108% (inactive); in assay [4], 103% (inactive); in assay [5], 95.2% (inactive); in assay [6] (setting [9]), 95.3%; in assay [6] (setting [10]) it was 95.2%. In assay [2], the Her2 level is 90.5% (inactive). Further, the differential viability (reversal) in assay [6] (H69AR cells + 2 uM doxorubicin) is -0.125% (inactive). In addition, the figures for the inhibition in assay [7] and in assay [8] were -6.67% (inactive) and 2.3% (inactive), respectively.

Take `Cc1ccccc1NS(=O)(=O)c1cc(S(C)(=O)=O)ccc1Cl`: the viability is 96% in assay [1]; 96% (inactive) in assay [3]; 110% (inactive) in assay [4]; 94.4% (inactive) in assay [5]; 91.3% in assay [6] (setting [9]); 94.4% in assay [6] (setting [10]). In assay [2], the Her2 level is 98.5% (inactive). Moreover, in assay [6] (H69AR cells + 2 uM doxorubicin), the differential viability (reversal) was 3.12% (inactive). The inhibition in assay [7] is -2.4% (inactive); in assay [8], -4.29% (inactive).

Regarding `COc1ccc(C(=O)Nc2ccc(S(=O)(=O)NC(C)=O)cc2)cc1`, the viability in assay [1] is 120%; in assay [3], 120% (inactive); in assay [4], 96.5% (inactive); in assay [5], 93.1% (inactive); in assay [6] (setting [9]), 98.8%; in assay [6] (setting [10]), 93.1%. Further, in assay [2], the Her2 level is 100% (inactive). The differential viability (reversal) in assay [6] (H69AR cells + 2 uM doxorubicin) was -5.71% (inactive). The inhibition in assay [7] is -4.13% (inactive); in assay [8] it was -2.26% (inactive).

With `c1ccc(N2CCN(Cc3ccnc4ccccc34)CC2)cc1`, the viability in assay [1] is 98%; in assay [3] it was 98% (inactive); in assay [4], 71.2% (inactive); in assay [5], 72.4% (inactive); in assay [6] (setting [9]), 93.5%; in assay [6] (setting [10]) it was 72.4%. Further, the Her2 level in assay [2] was 81.5% (inactive). Further, in assay [6] (H69AR cells + 2 uM doxorubicin), the differential viability (reversal) is -21.1% (inactive). Further, the results for the inhibition in assay [7] and in assay [8] were -6.22% (inactive) and -0.82% (inactive), respectively.
